Laboratory results as given in PMC4075987 (Biochemistry, 2014).
“Also recorded” adds a separate entry of the source. Where two headings read alike, the source gives them in different places. Square brackets hold non-standard residues; d marks the D form. Peptide text beside a SMILES is read from it. Orn(N5-OH,N5-Ac) = CC(=O)N(O)CCC[C@H](N)C(=O)O

Key:
[1] = tested on: FbpABp; format: binding, Bordetella pertussis; conditions: absence of a suitable synergistic anion
How it was run: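 Recombinant B. pertussis FbpA was made periplasmically in B. bronchiseptica ΔfbpA grown in iron-depleted Stainer–Scholte medium at 35 °C, then osmotic-shock extracted and DEAE-purified. Apo-protein took 50 equiv carbonate/oxalate (30 min) then 10 equiv Fe(ClO4)3 (overnight, 4 °C, filtered), or 10 equiv citrate/NTA then 2 equiv 1:1 Fe-anion. Iron was titrated to maximal CT band, dialysed, then competed against EDTA; pH 6.5 MES/NaCl.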

[2] = target: T1, apo-FbpABp (Bordetella pertussis, UniProt Q7VXW9); format: binding
T1 sequence (Q7VXW9 31-349): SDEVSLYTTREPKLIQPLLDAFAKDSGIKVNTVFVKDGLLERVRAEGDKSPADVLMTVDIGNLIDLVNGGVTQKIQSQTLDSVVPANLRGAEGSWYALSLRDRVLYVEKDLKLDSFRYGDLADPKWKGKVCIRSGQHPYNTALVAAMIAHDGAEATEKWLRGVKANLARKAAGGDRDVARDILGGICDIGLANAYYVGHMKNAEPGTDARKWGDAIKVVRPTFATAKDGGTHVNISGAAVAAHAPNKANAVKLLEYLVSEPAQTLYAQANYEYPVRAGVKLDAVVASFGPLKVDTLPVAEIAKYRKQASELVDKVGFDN

[3] = target: T1, apo-FbpABp; assay: UV-vis spectral difference experiment between apo-DFB and apo-FbpABp; format: binding; conditions: results not shown
[4] = target: T1, apo-FbpABp; conditions: pH 6.5, 50 mM MES, 100 mM NaCl; monitored 3 h
[5] = read-out: Kd (apparent Fe3+-siderophore/apo-FbpABp dissociation constant, eq 3), ferric siderophore complex, one-site model, 50 mM MES, 100 mM NaCl, pH 6.5, room temperature

`[Fe+3]` [Fe^3+, Ferric iron] was tested, and the “Fe3+ sequestration by FbpABp” value [1] was “No Fe^3+ sequestration was observed”.
With `CC(=O)N(O)CCCCCNC(=O)CCC(=O)N(O)CCCCCNC(=O)CCC(=O)N(O)CCCCCN` [DFB, desferrioxamine B] the Kd [2] was about 1000 nM and the “binding of apo-siderophore by apo-FbpABp” value [3] was “not able to bind an apo-siderophore effectively”.
`CC(=O)N([O-])CCC[C@@H]1NC(=O)CNC(=O)CNC(=O)CNC(=O)[C@H](CCCN([O-])C(C)=O)NC(=O)[C@H](CCCN([O-])C(C)=O)NC1=O.[Fe+3]` [FC, ferrichrome] (cyclo(GGG[Orn(N5-OH,N5-Ac)][Orn(N5-OH,N5-Ac)][Orn(N5-OH,N5-Ac)])) showed a Kd [2, 5] of about 1000 nM.
In the case of `O=C(N[C@H]1COC(=O)[C@@H](NC(=O)c2cccc(O)c2O)COC(=O)[C@@H](NC(=O)c2cccc(O)c2O)COC1=O)c1cccc(O)c1O` [ENT, enterobactin], the Kd [2] is reported as about 1000 nM and the “quenching of apo-protein fluorescence emission band by apo-siderophore” value ([2]; apo-siderophore, final protein:apo-siderophore 1:4 (ALC), 1:2 (ENT)) is reported as under 16%.
`O=C1CCC(=O)N(O)CCC(O)CNC(=O)CCC(=O)N(O)CCC(O)CN1` (centres unmarked) [ALC, alcaligin] was tested, and the Kd [2, 5] was about 100 nM.
In the case of ferric-alcaligin [Fe2(ALC)3], the “Qmax (maximum % quenching)” value ([2]; ferric siderophore complex, emission 352 nm, excitation 297 nm, pH 6.5) is reported as about 80%, the “blue shift of FbpABp emission band” value ([2]; on addition of ferric siderophore to apo-FbpABp) is reported as about 8 nm and the Kd [2, 5] is reported as 130 ± 40 nM. For the same compound, the “change of ferric siderophore CT band after addition of apo-FbpABp” value [4] was “shift in λmax from 428 nm (CT band for Fe2ALC3) to 410 nm; also recorded: λmax shifted from 428 to 410 nm”.
